Laboratory results taken from ChEMBL document CHEMBL4513216, “Probing the Open Global Health Chemical Diversity Library for Multistage-Active Starting Points for Next-Generation Antimalarials” (ACS Infect Dis, 2020).

Assay: Toxicity liver stage against HepG2, at 10uM
Format: cell-based
Design: test concentration 10 uM, cell line HepG2-A16-CD81EGFP
Settings: human, HepG2-A16-CD81EGFP cells; read-out: INHIBITION
Outline: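 Uninfected HepG2-A16-CD81EGFP cells, 3 × 10^3 per well, 1536-well, plated on prespotted compound at 10 μM final, parasite-free screening media added to match infected plates; puromycin 10 μM positive, DMSO 0.5% negative; run in parallel with 48 h PbLuc assay at 37 °C, 5% CO2; viability by CellTiter-Glo luminescence, normalized to controls.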

| Structure (SMILES) | cytotoxicity at 10 µM [%] |
| --- | --- |
| CN(CCc1ccccc1)Cc1nc(-c2cnccn2)no1 | -0.911 |
| CCCN1CCN(C(=O)CCn2cccc2)CC1 | 6.14 |
| Cc1occc1C(=O)N1C[C@@H](C(=O)N2CCCCO2)C[C@H]2OCC[C@H]21 | 12.1 |
| O=C(c1ccno1)N1CCO[C@]2(CCC[C@@H]2COCc2ccncc2)C1 | 10.2 |
| c1cncc(CN2CCCn3nnc(CN4CCCCC4)c3C2)c1 | 12.8 |
| CN1CC(Oc2ccc(Cl)cc2)=NC(SCC(=O)Nc2ccccc2)=N1 | -0.943 |
| Cc1nc(N2CCCC2)ncc1-c1cc(O)n2ncnc2n1 | 10.6 |
| CNc1nnc(SCc2nnc(C(C)(C)C)o2)s1 | -1.05 |
| Cc1nc(C)n(CC2CCCN2Cc2ccc(F)cc2C#N)n1 (stereo unspecified) | -2.59 |
| COC(=O)C1CCCN1C(=O)c1ccc(Br)cc1F (stereo unspecified) | 2.96 |
| CC(C)c1nnc2n1CCN(c1nc3ccccc3o1)C2 | 4.12 |
| Cn1ccc(C(=O)Nc2nc(-c3ccc(Cl)cc3)n[nH]2)cc1=O | -12.3 |
| CC(=O)N1CCCC(C(=O)N2CCC(=Cc3cccc(F)c3)CC2)C1 (stereo unspecified) | 12 |
| COc1ccc(NC(=O)N(C)Cc2ccc(Br)o2)cn1 | 12 |
| CCN(CC1CCOC1)C(=O)CSCC(=O)Nc1ccc(C)cc1 (stereo unspecified) | -7.04 |
| COc1ccc(C)cc1NC(=O)Cn1nc(C)c(C#N)c1N | -22.9 |
| CC(NC(=O)Nc1nccs1)c1ccc(S(C)(=O)=O)cc1 (stereo unspecified) | 7.04 |
| CCOC1CCCN(C(=O)c2ccccc2NCc2cccnc2)C1 (stereo unspecified) | 0.595 |
| CCCN(CC(=O)NC)C(=O)c1ccc(-c2ccsc2)nc1C | -14.3 |
| N#CC1(C(=O)Nc2ccc(OC(F)F)cc2)CCCC1 | -11.1 |
| c1csc(CNCC2COCc3c(-c4ccsc4)nnn3C2)n1 (stereo unspecified) | -113 |
| CC(C)C(=O)N1CCOC2(COCCN(c3ncccn3)C2)C1 (stereo unspecified) | -114 |
| Cc1[nH]c2ccc(CNc3cc(C#N)ccn3)cc2c1C | -8.4 |

| Structure (SMILES) | cytotoxicity at 10 µM [%] |
| --- | --- |
| Cc1ccc2nc(-c3nc4c([nH]3)CC(C)(C)CNC4=O)cn2c1 | 5.31 |
| Cc1ccccc1CCC(=O)N1CCc2ncnc(NCCO)c2CC1 | -21 |
| Cc1csc2c(N3CCNC(C(=O)NCc4cccnc4)C3)ncnc12 (stereo unspecified) | 1.74 |
| Cc1cnn(C2CN(CC(=O)NCC(C)C)C2)c1 | -1.33 |
| Cc1cc(C)c(CNC(=O)NCC(O)c2ccccc2F)c(=O)[nH]1 (stereo unspecified) | -0.185 |
| COc1ccc(C(O)CNC(=O)NCc2c(C)cc(C)[nH]c2=O)cc1 (stereo unspecified) | -2.99 |
| O=C(NCc1ccccc1Cn1cncn1)C1CCCC1 | -2.34 |
| CN(C(=O)CN1CCC(NC(=O)c2cccs2)CC1)c1ccccc1 | -8.55 |
| O=C(NCc1cc[nH]n1)N1CCCC(N2CCCC2)C1 (stereo unspecified) | -3.18 |
| CCCc1n[nH]c(C2CN(C(=O)c3cccnc3N(C)C)CCO2)n1 (stereo unspecified) | -2.91 |
| CN1CC(C(=O)NCCOc2ccc3c(c2)OCO3)CC1=O (stereo unspecified) | -4.35 |
| COCCCN1CCC(N(Cc2noc(C)n2)C(C)=O)C1 (stereo unspecified) | -4.22 |
| Cc1cc(NC(=O)CCN2CCCCC2Cn2cncn2)no1 (stereo unspecified) | 4.23 |
| CCNC(c1ccc(CC)cc1)c1cccnc1 (stereo unspecified) | -5.4 |
| Cc1cc(NC(=O)NCc2ccccn2)n(C)n1 | 2.14 |
| CN1CCCc2cc(CNC(=O)c3ccc(NC4CC4)nc3)ccc21 | -3.03 |
| Cc1ccc(CC(=O)N2CCCCC2c2nc(C)cs2)cn1 (stereo unspecified) | 2.6 |
| COc1ccc(CN2CCCn3nnc(COCC4CC4)c3C2)cc1 | -110 |
| COCCNC(=O)[C@@H]1CN(Cc2sccc2C)C[C@H]2OCC[C@H]21 | 2.98 |
| O=C(N1CCOCC1)[C@@]12CCO[C@@H]1CCN(C1CCC1)C2 | 3.33 |
| CN(C)Cc1cnc2n1CCN(Cc1ccsc1)CC2 | -10.4 |
| CN1CCO[C@@H]2CN(C(=O)NCc3ccccc3)CC[C@@H]2C1 | -104 |
| O=C(c1ccc(F)cc1)N1C[C@H]2CCC[C@@]2(COCc2ccncc2)C1 | 8.04 |
